In ChEMBL document CHEMBL1133729, “Design, synthesis, and structure-activity relationships of phthalimide-phenylpiperazines: a novel series of potent and selective alpha(1)(a)-adrenergic receptor antagonists” (J Med Chem, 2000):
Each block holds one molecule with its values, some of them ahead of it.

How the values were obtained:
[1] = molecular target: T1, D(4) dopamine receptor (Homo sapiens) (UniProt P21917); test: Compound at 1 uM was tested for the inhibition of radioligand [3H]spiperone binding to recombinant human Dopamine receptor D4
T1 sequence (whole entry): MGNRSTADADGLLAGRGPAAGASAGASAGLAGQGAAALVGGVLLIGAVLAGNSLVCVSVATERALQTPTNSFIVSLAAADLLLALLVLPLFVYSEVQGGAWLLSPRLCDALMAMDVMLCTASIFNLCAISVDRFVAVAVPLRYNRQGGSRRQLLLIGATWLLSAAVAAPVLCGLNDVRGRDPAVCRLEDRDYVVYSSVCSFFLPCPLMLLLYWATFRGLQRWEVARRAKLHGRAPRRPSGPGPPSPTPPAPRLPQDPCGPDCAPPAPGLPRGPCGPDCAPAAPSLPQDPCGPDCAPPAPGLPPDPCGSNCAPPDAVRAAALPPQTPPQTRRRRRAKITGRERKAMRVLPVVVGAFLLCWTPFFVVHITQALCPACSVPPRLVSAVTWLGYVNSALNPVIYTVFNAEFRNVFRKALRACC
Method in brief: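 Recombinant human D4.7 in CHO cell membranes; [3H]spiperone for 120 min at 25 °C, pH 7.4 Tris-HCl/NaCl/EDTA; haloperidol (10 μM) for nonspecific binding. Compound at 1 μM, percent inhibition determined in duplicate; filtration, scintillation counting.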

[2] = molecular target: T2, Serotonin 1 (5-HT1) receptor (Rattus norvegicus, UniProt P28564+P30940+P19327+P28565); test: Binding affinity towards central 5-hydroxytryptamine 1 receptor was determined in rat cerebral cortex using [3H]5-HT as radioligand; assay type: tissue-based
Method in brief: (§1)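 Rat cerebral cortex membranes incubated with [3H]5-HT for 10 min at 37 °C in 50 mM Tris-HCl, 150 mM NaCl, 5 mM EDTA, pH 7.4. Nonspecific binding defined with 10 μM 5-HT. Filtration, then liquid scintillation counting. Ki derived from IC50 by Cheng–Prusoff; mean of three independent experiments.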

[3] = molecular target: Dihydropyridine-sensitive L-type Ca2+ channel (Rattus norvegicus, UniProt P22002+P27732+Q02485); test: Inhibition of [3H]nitrendipine binding to Dihydropyridine-sensitive L-type [Ca2+] channel in rat cerebral cortex at 10 uM; assay type: tissue-based; conditions: probe [3H]nitrendipine
Method in brief: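 Rat cerebral cortex membranes as source of dihydropyridine-sensitive L-type Ca2+ channels; [3H]nitrendipine, 25 °C for 90 min, pH 7.4 Tris-HCl/NaCl/EDTA; 1 μM nifedipine for nonspecific binding. Percent inhibition at the single compound concentration given in each line; filtration, scintillation counting.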

[4] = molecular target: Voltage-gated L-type calcium channel (Rattus norvegicus, UniProt P22002+Q02485+P27732); test: Inhibition of [3H]nitrendipine binding to phenylalkylamine-sensitive [Ca2+] L-type channels in rat cerebral cortex; assay type: tissue-based
Histamine H1 receptor = Histamine H1 receptor (Cavia porcellus, UniProt P31389); test: Binding affinity towards histamine H1 receptor was determined in guinea pig brain using [3H]pyrilamine as radioligand
Sequence of Histamine H1 receptor (P31389 whole entry): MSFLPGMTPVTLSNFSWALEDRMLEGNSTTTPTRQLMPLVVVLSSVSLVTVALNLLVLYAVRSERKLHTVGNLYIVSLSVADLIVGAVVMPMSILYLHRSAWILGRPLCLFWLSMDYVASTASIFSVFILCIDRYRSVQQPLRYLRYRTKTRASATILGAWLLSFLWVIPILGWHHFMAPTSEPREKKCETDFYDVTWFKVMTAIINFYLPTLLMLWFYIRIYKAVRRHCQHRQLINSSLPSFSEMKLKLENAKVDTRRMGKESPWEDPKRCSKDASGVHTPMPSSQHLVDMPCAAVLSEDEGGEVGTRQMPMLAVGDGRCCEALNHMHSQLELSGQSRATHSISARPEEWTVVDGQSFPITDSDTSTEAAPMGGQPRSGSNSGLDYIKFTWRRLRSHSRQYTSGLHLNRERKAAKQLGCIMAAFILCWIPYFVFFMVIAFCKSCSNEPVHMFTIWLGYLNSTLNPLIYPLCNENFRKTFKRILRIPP
Method in brief: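 Guinea pig brain membranes as source of central H1 receptors; [3H]pyrilamine, 25 °C for 60 min in 50 mM Tris-HCl, 150 mM NaCl, 5 mM EDTA, pH 7.4; nonspecific binding with 1 μM pyrilamine. Filtration, scintillation counting. Ki by Cheng–Prusoff from fitted IC50, mean ± SEM of three experiments.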

[5] = system: Alpha-1D/Alpha-1A adrenergic receptor (Homo sapiens); test: Ratio of binding affinity towards Alpha1d to Alpha-1A
[6] = molecular target: T2, Serotonin 1 (5-HT1) receptor; test: Binding affinity towards 5-hydroxytryptamine 1 receptor was determined in rat cerebral cortex using [3H]5-HT as radioligand; assay type: tissue-based; method in brief: as §1
[7] = molecular target: 5-hydroxytryptamine receptor 1A (Homo sapiens, UniProt P08908); test: Binding affinity towards recombinant human Compound at 1 uM was tested for the inhibition of radioligand [3H]8-OH-DPAT binding to recombinant human 5-hydroxytryptamine 1A receptor was determined using [3H]8-OH-DPAT as radioligand
Sequence of 5-hydroxytryptamine receptor 1A (P08908 whole entry): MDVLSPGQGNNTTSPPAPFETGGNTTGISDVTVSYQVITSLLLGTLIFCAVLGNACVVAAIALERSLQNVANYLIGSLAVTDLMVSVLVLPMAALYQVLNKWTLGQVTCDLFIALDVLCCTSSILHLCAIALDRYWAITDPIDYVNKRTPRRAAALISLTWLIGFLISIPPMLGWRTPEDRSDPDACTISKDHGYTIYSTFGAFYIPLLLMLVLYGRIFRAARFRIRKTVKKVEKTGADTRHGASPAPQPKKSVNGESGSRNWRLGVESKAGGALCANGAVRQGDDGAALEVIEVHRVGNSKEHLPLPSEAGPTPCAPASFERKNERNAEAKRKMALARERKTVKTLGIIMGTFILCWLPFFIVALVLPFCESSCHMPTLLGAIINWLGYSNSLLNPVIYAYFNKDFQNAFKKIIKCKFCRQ
Method in brief: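 Recombinant human 5-HT1A receptor expressed in CHO cell membranes. [3H]8-OH-DPAT binding for 60 min at 25 °C in Tris/NaCl/EDTA buffer, pH 7.4. Nonspecific binding defined with 10 μM metergoline. Percent inhibition measured at 1 μM test compound in duplicate; filtration and scintillation counting.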

[8] = molecular target: Alpha-2A adrenergic receptor (Homo sapiens, UniProt P08913); test: Binding affinity towards recombinant human alpha-2A adrenergic receptor was determined using [3H]MK-912 as radioligand
Sequence of Alpha-2A adrenergic receptor (P08913 whole entry): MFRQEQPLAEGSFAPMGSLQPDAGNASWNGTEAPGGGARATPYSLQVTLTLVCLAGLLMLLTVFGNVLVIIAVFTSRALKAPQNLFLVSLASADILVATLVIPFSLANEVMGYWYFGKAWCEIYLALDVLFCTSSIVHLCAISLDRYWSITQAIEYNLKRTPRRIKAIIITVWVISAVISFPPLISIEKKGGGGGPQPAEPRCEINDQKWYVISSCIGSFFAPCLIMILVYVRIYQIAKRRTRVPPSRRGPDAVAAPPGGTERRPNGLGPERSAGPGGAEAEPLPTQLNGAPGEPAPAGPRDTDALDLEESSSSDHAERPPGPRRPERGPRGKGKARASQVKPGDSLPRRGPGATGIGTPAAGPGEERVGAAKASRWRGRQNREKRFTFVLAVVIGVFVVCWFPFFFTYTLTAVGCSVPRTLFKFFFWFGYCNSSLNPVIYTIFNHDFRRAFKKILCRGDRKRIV
Method in brief: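 Membranes from CHO cells expressing recombinant human α2a receptor; competition with [3H]MK912, 60 min at 25 °C, in 50 mM Tris-HCl/150 mM NaCl/5 mM EDTA pH 7.4. Nonspecific binding defined with 10 μM WB4101. Filtration, washing, scintillation counting. IC50 by nonlinear regression, Ki via Cheng–Prusoff; mean ± SEM of three independent experiments.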

inhibition [1]: 50%
SMILES: Cc1ccc(N2C(=O)c3ccc(C(=O)NC[C@H](O)CN4CCN(c5ccccc5OC(C)C)CC4)cc3C2=O)cc1

Ki [2]: 773 nM
inhibition at 10 µM [3]: 53%
Ki [4]: 760 nM
Ki (Histamine H1 receptor): 38 nM
SMILES: CC(C)Oc1ccccc1N1CCN(C[C@@H](O)CNC(=O)c2ccc3c(c2)C(=O)N(c2ccc(N(C)C)cc2)C3=O)CC1

Ratio [5]: 231
SMILES: Cc1ccc(N2C(=O)c3ccc(C(=O)NCCCN4CCN(c5ccccc5OC(C)C)CC4)cc3C2=O)cc1

Ki [6]: 944 nM
Ki [7]: 0.79 nM
Ki [8]: 63 nM
SMILES: CCOc1ccccc1OCCN[C@H](C)Cc1ccc(OC)c(S(N)(=O)=O)c1 [TAMSULOSIN]
